In ChEMBL document CHEMBL5303300, “EUbOPEN Chemogenomics Library - Multiplex” (2023):
“And” between values parts separate entries of the source, which are not always exact repeats. Identical values can stand only once.

Tested on: Fibroblast
Experiment: Multiplex assay against human fibroblast
Format: toxicity, cell-based
Details: number of replicates 2
Summary of the method: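 Per cents of healthy-nucleus cells form the tubulin, mitochondrial-mass and membrane-permeability phenotype values. Live cells were stained at seeding with Hoechst33342, BioTracker Green Microtubule Cytoskeleton Dye, MitoTracker Red and Annexin V Alexa Fluor 680. After compound addition they were imaged on a CQ1 microscope at 37°C and 5% CO2, and CellPathfinder machine-learning gating split them into Hoechst high-intensity objects or normal cells, normal cells into healthy, pyknosed or fragmented nuclei, and pyknosed cells into mitotic or apoptotic.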

[1] = 12 h, 1 µM, compound concentration 1 uM
[2] = 12 h, 10 µM, compound concentration 10 uM
[3] = 24 h, 1 µM, compound concentration 1 uM
[4] = 24 h, 10 µM, compound concentration 10 uM
[5] = 48 h, 1 µM, compound concentration 1 uM
[6] = 48 h, 10 µM, compound concentration 10 uM

## COC(=O)Nc1nc2c(s1)-c1c(c(-c3cccnc3)nn1-c1ccc(C3(N(C)C)CC3)cc1)CC2.Cl.Cl
[1]
  Population Apoptotic (%): 38% and 45%
  Population Fragmented Nuclei (%): 50% and 26%
  Population Healthy Nuclei (%): 40% and 52%
  Population Hoechst High Intensity Objects (%): 0%
  Population Membrane Permeable-Phenotype (%): 5% and 6%
  Population Mitochondria Different-Phenotype (%): 0%
  Population Mitotic Cells (%): 61% and 54%
  Population Normal (%): 99% and 100%
  Population Pyknosed Nuclei (%): 9% and 21%
  Population Tubulin-Different-Phenotype (%): 29% and 31%
  Total Cell Count: 378 and 219
[2]
  Population Apoptotic (%): 62% and 41%
  Population Fragmented Nuclei (%): 31% and 34%
  Population Healthy Nuclei (%): 55% and 57%
  Population Hoechst High Intensity Objects (%): 0%
  Population Membrane Permeable-Phenotype (%): 13% and 11%
  Population Mitochondria Different-Phenotype (%): 2% and 4%
  Population Mitotic Cells (%): 37% and 58%
  Population Normal (%): 100% and 99%
  Population Pyknosed Nuclei (%): 12% and 8%
  Population Tubulin-Different-Phenotype (%): 63% and 52%
  Total Cell Count: 218 and 427
[3]
  Population Apoptotic (%): 60% and 87%
  Population Fragmented Nuclei (%): 50% and 24%
  Population Healthy Nuclei (%): 42% and 60%
  Population Hoechst High Intensity Objects (%): 0%
  Population Membrane Permeable-Phenotype (%): 4%
  Population Mitochondria Different-Phenotype (%): 2% and 3%
  Population Normal (%): 99% and 100%
  Population Pyknosed Nuclei (%): 6% and 15%
  Population Tubulin-Different-Phenotype (%): 20% and 31%
  Total Cell Count: 350 and 202
[4]
  Population Apoptotic (%): 65% and 52%
  Population Fragmented Nuclei (%): 34% and 36%
  Population Healthy Nuclei (%): 55% and 57%
  Population Hoechst High Intensity Objects (%): 0%
  Population Membrane Permeable-Phenotype (%): 11% and 5%
  Population Mitochondria Different-Phenotype (%): 4% and 3%
  Population Mitotic Cells (%): 34% and 48%
  Population Normal (%): 100% and 99%
  Population Pyknosed Nuclei (%): 10% and 5%
  Population Tubulin-Different-Phenotype (%): 53% and 44%
  Total Cell Count: 225 and 437
[5]
  Population Apoptotic (%): 52% and 74%
  Population Fragmented Nuclei (%): 51% and 29%
  Population Healthy Nuclei (%): 43% and 56%
  Population Hoechst High Intensity Objects (%): 0%
  Population Membrane Permeable-Phenotype (%): 6% and 5%
  Population Mitochondria Different-Phenotype (%): 2% and 0%
  Population Mitotic Cells (%): 47% and 25%
  Population Normal (%): 99% and 100%
  Population Pyknosed Nuclei (%): 5% and 13%
  Population Tubulin-Different-Phenotype (%): 12% and 21%
  Total Cell Count: 339 and 195
[6]
  Population Apoptotic (%): 57% and 73%
  Population Fragmented Nuclei (%): 38% and 39%
  Population Healthy Nuclei (%): 58% and 53%
  Population Hoechst High Intensity Objects (%): 0%
  Population Membrane Permeable-Phenotype (%): 3% and 0%
  Population Mitochondria Different-Phenotype (%): 3% and 1%
  Population Mitotic Cells (%): 42% and 26%
  Population Normal (%): 100% and 99%
  Population Pyknosed Nuclei (%): 3% and 6%
  Population Tubulin-Different-Phenotype (%): 42% and 17%
  Total Cell Count: 223 and 418

## COc1ccc(CC[C@@H](OC(=O)[C@@H]2CCCCN2C(=O)[C@H](c2cc(OC)c(OC)c(OC)c2)C2CCCCC2)c2cccc(OCCN3CCOCC3)c2)cc1OC
[1]
  Population Apoptotic (%): 42% and 47%
  Population Fragmented Nuclei (%): 12% and 11%
  Population Healthy Nuclei (%): 65% and 64%
  Population Hoechst High Intensity Objects (%): 0%
  Population Membrane Permeable-Phenotype (%): 20%
  Population Mitochondria Different-Phenotype (%): 7% and 2%
  Population Mitotic Cells (%): 57% and 52%
  Population Normal (%): 100% and 99%
  Population Pyknosed Nuclei (%): 21% and 23%
  Population Tubulin-Different-Phenotype (%): 81% and 69%
  Total Cell Count: 227 and 146
[2]
  Population Apoptotic (%): 51% and 55%
  Population Fragmented Nuclei (%): 14% and 19%
  Population Healthy Nuclei (%): 60% and 59%
  Population Hoechst High Intensity Objects (%): 0%
  Population Membrane Permeable-Phenotype (%): 25% and 21%
  Population Mitochondria Different-Phenotype (%): 14% and 11%
  Population Mitotic Cells (%): 48% and 44%
  Population Normal (%): 99% and 100%
  Population Pyknosed Nuclei (%): 24% and 20%
  Population Tubulin-Different-Phenotype (%): 89% and 84%
  Total Cell Count: 188 and 273
[3]
  Population Apoptotic (%): 50% and 59%
  Population Fragmented Nuclei (%): 7% and 20%
  Population Healthy Nuclei (%): 67% and 51%
  Population Hoechst High Intensity Objects (%): 0%
  Population Membrane Permeable-Phenotype (%): 10% and 9%
  Population Mitochondria Different-Phenotype (%): 14%
  Population Mitotic Cells (%): 50% and 40%
  Population Normal (%): 99% and 100%
  Population Pyknosed Nuclei (%): 24% and 28%
  Population Tubulin-Different-Phenotype (%): 74% and 65%
  Total Cell Count: 207 and 148
[4]
  Population Apoptotic (%): 66% and 71%
  Population Fragmented Nuclei (%): 14% and 20%
  Population Healthy Nuclei (%): 59% and 56%
  Population Hoechst High Intensity Objects (%): 0%
  Population Membrane Permeable-Phenotype (%): 15% and 6%
  Population Mitochondria Different-Phenotype (%): 24% and 45%
  Population Mitotic Cells (%): 33% and 28%
  Population Normal (%): 99%
  Population Pyknosed Nuclei (%): 26% and 22%
  Population Tubulin-Different-Phenotype (%): 86% and 89%
  Total Cell Count: 193 and 253
[5]
  Population Apoptotic (%): 71% and 82%
  Population Fragmented Nuclei (%): 6% and 14%
  Population Healthy Nuclei (%): 77% and 66%
  Population Hoechst High Intensity Objects (%): 0%
  Population Membrane Permeable-Phenotype (%): 8% and 17%
  Population Mitochondria Different-Phenotype (%): 3% and 10%
  Population Mitotic Cells (%): 28% and 17%
  Population Normal (%): 100% and 99%
  Population Pyknosed Nuclei (%): 16% and 18%
  Population Tubulin-Different-Phenotype (%): 61% and 51%
  Total Cell Count: 199 and 150
[6]
  Population Apoptotic (%): 85% and 80%
  Population Fragmented Nuclei (%): 22% and 29%
  Population Healthy Nuclei (%): 59% and 55%
  Population Hoechst High Intensity Objects (%): 1% and 0%
  Population Membrane Permeable-Phenotype (%): 20% and 8%
  Population Mitochondria Different-Phenotype (%): 27% and 30%
  Population Mitotic Cells (%): 14% and 20%
  Population Normal (%): 98% and 99%
  Population Pyknosed Nuclei (%): 17% and 15%
  Population Tubulin-Different-Phenotype (%): 91%
  Total Cell Count: 195 and 265
